# Measured values collected from several papers.
# Compare with care: the assays were run in different laboratories.
# Target: Casein kinase II subunit alpha (CSNK2A1, Homo sapiens, UniProt P68400)
SMILES,assay,setting,remaining binding [%]
CNC(=O)[C@@H]1CC[C@@H](n2c(-c3ccc4cnccc4c3)nc3ccc(C(=O)NCc4cccc(C(N)=O)c4)cc32)C1,"binding, competition with immobilised ligand",1 µM,94
F[C@@H]1CCN(c2nccc(-c3cnn4ncccc34)n2)C1,binding,1 µM,58
O=C(NCC1CCOCC1)c1n[nH]cc1NC(=O)c1c(F)cccc1F,"binding, competition with immobilised ligand",1 µM,59
Nc1ncc2c(n1)-c1c([nH]c3ccc(C#CC4CC4)cc13)CCCC2,"binding, competition with immobilised ligand",1 µM,79
O=C(NCCCN1CCOCC1)c1ccc(Nc2ncc(Cl)c(-c3ccc(Cl)s3)n2)cc1,"binding, competition with immobilised ligand",1 µM,4
N[C@@H]1CCN(c2nccc(-c3cnn4ncccc34)n2)C1,binding,1 µM,52
O=S(=O)(NC1CCC(c2cc(F)ccc2F)(S(=O)(=O)c2ccc(Cl)cc2)CC1)C(F)(F)F (stereo not drawn),"cell-free assay, competition with immobilised ligand",1 µM,85
C[C@@H](c1ccc(-n2cnc3c(N)ncnc32)cc1)N1CCc2nn(C)c(Cc3ccccc3)c2C1=O,"binding, competition with immobilised ligand",0.1 µM,73
Cn1nc(C(F)(F)F)cc1-c1cnc(N2CCc3cc(S(=O)(=O)Nc4c(F)cc(Cl)cc4F)cc(N4CCCC4=O)c32)nc1,"cell-free assay, competition with immobilised ligand",1 µM,65
Cc1cnn2ncc(-c3ccnc(N(C)C)n3)c2c1,binding,1 µM,86
CC1=C(C#N)[C@@H](c2ccc3[nH]nc(C)c3c2)C(C#N)=C(c2ccc(Cl)cc2)N1,"cell-free assay, competition with immobilised ligand",1 µM,100
CCN1CCN(Cc2ccc(C(=O)Nc3ccc(C)c(Oc4ccc5c(c4)CC(=O)N5)c3)cc2C(F)(F)F)CC1,"binding, competition with immobilised ligand",1 µM,100
COc1cc(-c2cn(C3CCc4c(F)cccc4N(CC(F)(F)F)C3=O)nn2)ccc1-n1cnc(C)c1 (stereo not drawn),"cell-free assay, competition with immobilised ligand",1 µM,100
CC1CCCN1c1nccc(-c2cnn3ncccc23)n1 (stereo not drawn),binding,1 µM,90
O=C(NCCCN1CCOCC1)c1ccc(Nc2nccc(-c3cc4ccccc4s3)n2)cc1,"binding, competition with immobilised ligand",1 µM,37
CN(C)c1nccc(-c2cnn3ncccc23)n1,binding,1 µM,39
O=C(c1ccc(Nc2ncc(Cl)c(-c3cc4ccccc4s3)n2)cc1)N1CCC(N2CCCC2)CC1,"binding, competition with immobilised ligand",1 µM,0.9
CSc1cccnc1N1CCN(Cc2nc3ccccc3[nH]2)CC1,"cell-free assay, competition with immobilised ligand",1 µM,81
CN(C)c1nccc(-c2cnc3ncccn23)n1,binding,1 µM,47
N#CC1(c2ccccn2)CCN(Cc2cc(C(=O)N3CCCC3)c(=O)n3ccccc23)CC1,"cell-free assay, competition with immobilised ligand",1 µM,100
COc1cnc(Nc2cccc(S(N)(=O)=O)c2)nc1N1CCN(c2ccccc2)CC1,"binding, competition with immobilised ligand",1 µM,71
